pIC50: −log10 of the molar value. Blank lines part the entries; values can stand above or below the molecule they belong to. The source made the active and inactive calls. The rule behind the calls is not given here.
How the values were obtained:
[1] = biological target: T1, DNA topoisomerase 2-alpha (Homo sapiens, UniProt P11388); assay: Inhibition of human topoisomerase 2 p170alpha assessed as relaxation of lambda ZAPII plasmid Bluescript KS+ DNA at 100 uM by SDS electrophoresis
Procedure, shortened: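 Compound at 100 µM in 0.5% Cremophor EL, 30 min at 37 °C. Stopped with 1% SDS, then proteinase K 50 µg/mL and chloroform-isoamyl alcohol extraction. Run on 1% TAE agarose with ethidium bromide 0.5 µg/mL post-stain. Etoposide 100 µM as control.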

[2] = test system: Saccharomyces cerevisiae; assay: DNA damaging activity against topoisomerase 2-deficient RS321N mutant yeast assessed as drug level required to produce 12 mm zone of inhibition by agar well diffusion assay; format: functional
Procedure, shortened: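 S. cerevisiae RS321N seeded on 1% nutrient agar. Samples in 1:1 DMSO-MeOH went into 7 mm wells. The read-out was the zone (mm) of no visible growth. Several concentrations were tested, and the dose giving a 12 mm zone (IC12) was calculated by regression.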

[3] = test system: Saccharomyces cerevisiae; assay: DNA damaging activity against wild type DNA repairing RAD gene expressing yeast at 200 ug/mL by agar well diffusion assay; format: functional, organism-based
Procedure, shortened: (§1)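 Yeast strains (rad52Y; RAD+ wild type) were seeded separately on 1% nutrient agar plates. Samples at 200 µg/mL in 1:1 DMSO-MeOH were placed in wells cut by removing 7 mm plugs. Activity was the width (mm) of the zone around the well with no visible yeast growth. Camptothecin and streptonigrin at 5 µg/mL served as controls.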

[4] = test system: Saccharomyces cerevisiae; assay: DNA damaging activity against topoisomerase 2-deficient rad52Y mutant yeast at 200 ug/mL by agar well diffusion assay; format: functional, organism-based; procedure, shortened: as §1
[5] = test system: Saccharomyces cerevisiae; assay: DNA damaging activity against wild type DNA repairing RAD gene expressing yeast assessed as drug level required to produce 12 mm zone of inhibition by agar well diffusion assay; format: functional
Procedure, shortened: (§2)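 Saccharomyces cerevisiae strains (RS321N, rad52Y, RAD+) were seeded separately onto 1% nutrient agar. Samples at 200 µg/mL in 1:1 DMSO-MeOH went into 7 mm wells, and the clear growth-free zone was measured in mm. For actives, several concentrations were tested, and the dose giving a 12 mm zone (IC12) came from regression. Camptothecin and streptonigrin at 5 µg/mL served as controls.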

[6] = test system: Saccharomyces cerevisiae; assay: DNA damaging activity against topoisomerase 2-deficient rad52Y mutant yeast assessed as drug level required to produce 12 mm zone of inhibition by agar well diffusion assay; format: functional; procedure, shortened: as §2
[7] = test system: SF-268; assay: Cytotoxicity against human SF268 cells after 48 hrs by MTT assay at up to 10 uM; format: functional, cell-based
Procedure, shortened: (§3)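 Cells kept in RPMI with 10% FBS at 37 °C, 5% CO2. Log-phase cells were treated in triplicate with 0-10 µM compound for 48 h at 37 °C in humidified 5% CO2. Viability was read by MTT absorbance on a plate reader.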

[8] = test system: MCF7; assay: Cytotoxicity against human MCF7 cells after 48 hrs by MTT assay; format: functional, cell-based; details: MCF7, 48 h; procedure, shortened: as §3
[9] = test system: NCI-H460; assay: Cytotoxicity against human NCI-H460 cells after 48 hrs by MTT assay at up to 10 uM; format: functional, cell-based; procedure, shortened: as §3
[10] = biological target: T1, DNA topoisomerase 2-alpha; assay: Inhibition of human topoisomerase 2 p170alpha assessed as relaxation of lambda ZAPII plasmid Bluescript KS+ DNA by SDS electrophoresis
Procedure, shortened: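 Supercoiled pBlueScript KS(+) (about 200 ng) relaxed by 4 units human topo II (p170) in Tris-HCl pH 8.0 buffer with 120 mM KCl, 10 mM MgCl2, 0.5 mM ATP and DTT. Compound in 0.5% Cremophor EL, dilution series in triplicate, 30 min at 37 °C. SDS/proteinase K stop, then 1% TAE agarose gel with ethidium bromide staining. IC50 from the dilution series.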

[11] = test system: Nucleic Acid; assay: Displacement of methyl green dye from DNA by spectrophotometry; format: nucleic-acid assay
Procedure, shortened: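 Daunomycin (50 µg/mL) was the positive control. Methyl green absorbance was read on a plate reader.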

[12] = biological target: T1, DNA topoisomerase 2-alpha; assay: Inhibition of human topoisomerase 2 p170alpha assessed as movement supercoiled lambda ZAPII plasmid Bluescript KS+ DNA at 100 uM after 60 mins by electrophoretic mobility shift assay
Procedure, shortened: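 Mobility shift with pBlueScript KS(+) and 6 units human topo II (p170) in ATP-free buffer. Buffer, running buffer and gel were all at pH 6.4. Compound at 100 µM, with etoposide 50 µM as control. No SDS/proteinase K stop; samples loaded directly onto a TAE gel containing 1.0 µg/mL ethidium bromide.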

T1 sequence (P11388 whole entry): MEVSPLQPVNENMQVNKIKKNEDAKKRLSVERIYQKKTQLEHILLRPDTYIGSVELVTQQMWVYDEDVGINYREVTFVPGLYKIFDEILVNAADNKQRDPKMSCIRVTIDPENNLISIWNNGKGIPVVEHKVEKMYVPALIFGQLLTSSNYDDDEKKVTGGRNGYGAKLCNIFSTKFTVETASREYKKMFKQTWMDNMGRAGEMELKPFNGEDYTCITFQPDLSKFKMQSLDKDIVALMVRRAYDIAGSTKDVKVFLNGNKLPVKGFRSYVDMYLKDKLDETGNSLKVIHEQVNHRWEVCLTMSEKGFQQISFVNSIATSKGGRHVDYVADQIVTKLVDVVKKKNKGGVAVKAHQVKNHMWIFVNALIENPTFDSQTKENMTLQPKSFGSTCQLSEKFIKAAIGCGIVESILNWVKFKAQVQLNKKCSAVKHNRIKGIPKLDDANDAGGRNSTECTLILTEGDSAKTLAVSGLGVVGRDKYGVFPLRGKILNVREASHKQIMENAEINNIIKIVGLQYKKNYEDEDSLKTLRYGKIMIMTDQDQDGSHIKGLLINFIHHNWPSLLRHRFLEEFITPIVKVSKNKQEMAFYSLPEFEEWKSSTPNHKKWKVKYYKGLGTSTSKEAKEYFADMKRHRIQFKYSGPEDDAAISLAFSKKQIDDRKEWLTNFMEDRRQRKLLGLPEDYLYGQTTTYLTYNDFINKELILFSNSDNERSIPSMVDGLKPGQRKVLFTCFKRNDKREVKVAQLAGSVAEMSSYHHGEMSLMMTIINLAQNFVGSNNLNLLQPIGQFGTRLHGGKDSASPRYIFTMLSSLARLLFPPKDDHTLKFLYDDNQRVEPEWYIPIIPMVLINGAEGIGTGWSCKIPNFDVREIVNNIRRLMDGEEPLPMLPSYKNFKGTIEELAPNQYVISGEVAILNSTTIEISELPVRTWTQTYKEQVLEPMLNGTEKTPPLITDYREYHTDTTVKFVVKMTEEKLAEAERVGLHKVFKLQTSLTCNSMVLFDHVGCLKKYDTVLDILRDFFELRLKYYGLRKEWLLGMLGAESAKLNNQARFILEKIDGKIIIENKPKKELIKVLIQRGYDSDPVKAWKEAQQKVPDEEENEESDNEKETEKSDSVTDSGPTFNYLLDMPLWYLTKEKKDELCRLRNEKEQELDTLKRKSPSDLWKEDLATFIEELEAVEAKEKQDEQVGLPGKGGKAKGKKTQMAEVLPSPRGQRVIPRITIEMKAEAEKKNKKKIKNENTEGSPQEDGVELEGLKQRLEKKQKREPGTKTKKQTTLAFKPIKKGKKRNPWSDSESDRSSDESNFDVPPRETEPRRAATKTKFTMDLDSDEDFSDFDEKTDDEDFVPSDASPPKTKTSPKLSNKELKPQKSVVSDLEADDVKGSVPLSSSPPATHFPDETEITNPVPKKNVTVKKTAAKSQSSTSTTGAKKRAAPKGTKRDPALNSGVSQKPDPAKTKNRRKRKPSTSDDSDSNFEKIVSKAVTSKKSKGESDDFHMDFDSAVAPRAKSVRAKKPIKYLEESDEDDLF

Activity [1]: inactive
SMILES: COC(=O)[C@]1(C)CC[C@]2(C)CC[C@]3(C)C4=CC(=O)c5c(cc(O)c(O)c5C(=O)O)[C@]4(C)CC[C@@]3(C)[C@@H]2C1

SMILES: COC(=O)[C@]1(C)CC[C@]2(C)CC[C@]3(C)C4=CC(=O)c5c(cc(O)c(O)c5C=O)[C@]4(C)CC[C@@]3(C)[C@@H]2C1
Activity [1]: inactive

SMILES: COC(=O)[C@]1(C)CC[C@]2(C)CC[C@]3(C)C4=CCc5c(cc(O)c(O)c5C)[C@]4(C)CC[C@@]3(C)[C@@H]2C1
Activity [1]: inactive

Activity [1]: inactive
SMILES: COc1cc([C@@H]2c3cc4c(cc3[C@@H](O[C@@H]3O[C@@H]5CO[C@@H](C)O[C@H]5[C@H](O)[C@H]3O)[C@H]3COC(=O)[C@H]23)OCO4)cc(OC)c1O

Activity [4]: inactive
SMILES: CC1=C(O)C(=O)C=C2C1=CC=C1[C@@]2(C)CC[C@@]2(C)[C@@H]3C[C@](C)(O)C(=O)C[C@]3(C)CC[C@]12C [20ALPHA-HYDROXYTINGENONE]
IC12 (concentration giving a 12 mm inhibition zone) [2]: 185 µg/mL
Activity [3]: inactive

Activity [4]: inactive
SMILES: CC1=C2C3=CC=C4C(=CC(=O)C(O)=C4C)[C@]3(C)CC[C@@]2(C)[C@@H]2C[C@@H](C)[C@@H](O)C(=O)C2C1 (stereo not given in full) [BALAENONOL]
IC12 (concentration giving a 12 mm inhibition zone) [2]: 220 µg/mL
Activity [3]: inactive

SMILES: CC[C@@]1(O)C(=O)OCc2c1cc1n(c2=O)Cc2cc3ccccc3nc2-1 [CAMPTOTHECIN]
IC12 (concentration giving a 12 mm inhibition zone) [2]: >20 µg/mL
Activity [5]: 110 µg/mL
Activity [6]: 0.6 µg/mL

SMILES: C[C@@]1(C(=O)O)CC[C@]2(C)CC[C@]3(C)C4=CC(=O)c5c(cc(O)c(O)c5C(=O)O)[C@]4(C)CC[C@@]3(C)[C@@H]2C1 [DEMETHYLZEYLASTERONE]
Activity [7]: inactive
pIC50 [8]: 4.90
Activity [9]: inactive
pIC50 [10]: 4.75
Activity [11]: Active
Activity [1]: Active
Activity [12]: Active

SMILES: COC1=C(N)C(=O)c2nc(-c3nc(C(=O)O)c(C)c(-c4ccc(OC)c(OC)c4O)c3N)ccc2C1=O [STREPTONIGRIN]
IC12 (concentration giving a 12 mm inhibition zone) [2]: <0.4 µg/mL
Activity [6]: 0.4 µg/mL

SMILES: CC1=C(O)C(=O)C=C2C1=CC=C1[C@@]2(C)CC[C@@]2(C)[C@@H]3C[C@@H](C)C(=O)C[C@]3(C)CC[C@]12C [TINGENONE]
IC12 (concentration giving a 12 mm inhibition zone) [2]: 325 µg/mL
Activity [3]: inactive
Activity [4]: inactive

Source: ChEMBL document CHEMBL1156357, “Catalytic inhibition of topoisomerase IIalpha by demethylzeylasterone, a 6-oxophenolic triterpenoid from Kokoona zeylanica” (J Nat Prod, 2001)
